Data on 9 compounds can be found in ChEMBL document CHEMBL2424628, “Discovery of potent and selective nonsteroidal indazolyl amide glucocorticoid receptor agonists” (Bioorg Med Chem Lett, 2013).

One may read the Ki as a dissociation constant, usually derived from enzyme kinetics or from competition with a known ligand. Low values mean tighter binding, high ones weaker binding. Usually EC50 stands for the midpoint of the concentration-response curve.

For assay [1], the target named is T1, Glucocorticoid receptor (Homo sapiens) (UniProt P04150).
T1 sequence (whole entry): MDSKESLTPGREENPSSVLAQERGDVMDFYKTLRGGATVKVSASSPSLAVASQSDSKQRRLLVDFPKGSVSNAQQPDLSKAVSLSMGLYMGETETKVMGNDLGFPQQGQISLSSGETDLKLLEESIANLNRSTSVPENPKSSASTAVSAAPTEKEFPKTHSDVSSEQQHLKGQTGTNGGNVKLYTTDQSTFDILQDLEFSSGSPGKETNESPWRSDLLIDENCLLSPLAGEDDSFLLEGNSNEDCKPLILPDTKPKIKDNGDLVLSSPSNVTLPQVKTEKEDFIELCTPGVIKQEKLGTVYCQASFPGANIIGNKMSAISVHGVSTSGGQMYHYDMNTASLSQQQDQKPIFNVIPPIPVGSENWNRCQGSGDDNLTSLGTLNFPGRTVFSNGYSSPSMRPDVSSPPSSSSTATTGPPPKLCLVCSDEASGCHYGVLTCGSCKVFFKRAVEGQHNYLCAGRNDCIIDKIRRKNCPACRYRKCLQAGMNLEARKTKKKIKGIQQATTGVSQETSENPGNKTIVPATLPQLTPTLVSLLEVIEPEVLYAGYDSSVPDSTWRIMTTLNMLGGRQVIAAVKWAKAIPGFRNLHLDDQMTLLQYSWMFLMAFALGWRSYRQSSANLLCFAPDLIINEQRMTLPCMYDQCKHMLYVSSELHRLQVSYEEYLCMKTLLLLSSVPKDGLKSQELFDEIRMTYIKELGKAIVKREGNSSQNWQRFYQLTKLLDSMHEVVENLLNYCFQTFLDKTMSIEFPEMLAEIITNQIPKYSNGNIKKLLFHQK
The assay can be described thus: Agonist activity at glucocorticoid receptor in human A549 cells assessed as inhibition of IL-1beta-induced NF-kappaB dependent E-selectin activation by luciferase reporter gene assay relative to dexamethasone. Type of assay: cell-based. (Reporter assays use an easily measured gene product as a stand-in for the process of interest.)

Assay [2] deals with T2, Glucocorticoid receptor (Homo sapiens, UniProt P04150).
T2 sequence (P04150 whole entry): T1 sequence (whole entry)
The assay can be described thus: Binding affinity to glucocorticoid receptor (unknown origin) by fluorescence polarization assay. In general terms: In fluorescence polarisation assays a small probe gives low polarisation when free and higher when bound to something large.

For assay [3], the target named is T2, Glucocorticoid receptor. The assay can be described thus: Agonist activity at glucocorticoid receptor in human A549 cells assessed as inhibition of IL-1beta-induced NF-kappaB dependent E-selectin activation by luciferase reporter gene assay. Type of assay: cell-based.
Assay [4] concerns the target T1, Glucocorticoid receptor (Homo sapiens). The assay can be described thus: Transactivation of glucocorticoid receptor ligand binding domain (unknown origin) transfected in human HeLa cells assessed as activation of NP-1 by GAL4 luciferase reporter gene assay relative to dexamethasone. Type of assay: cell-based. The method in brief:
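HeLa line (NP-1) stably transfected with a GR ligand binding domain chimera in a GAL4 luciferase reporter system, run in agonist mode. Direct GR-LBD activation read as increased luciferase activity. Means of two or more experiments in triplicate.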

The target in assay [5] is T2, Glucocorticoid receptor. The assay can be described thus: Transactivation of glucocorticoid receptor ligand binding domain (unknown origin) transfected in human HeLa cells assessed as activation of NP-1 by GAL4 luciferase reporter gene assay. Type of assay: cell-based.
Assay [6] has as its target T2, Glucocorticoid receptor. The assay can be described thus: Agonist activity at glucocorticoid receptor in human A549 cells assessed as inhibition of PMA-induced AP-1 activation by luciferase reporter gene assay. Type of assay: cell-based.
The target of assay [7] is T1, Glucocorticoid receptor (Homo sapiens). The assay can be described thus: Agonist activity at glucocorticoid receptor in human A549 cells assessed as inhibition of PMA-induced AP-1 activation by luciferase reporter gene assay relative to dexamethasone. Type of assay: cell-based. The procedure, abridged:
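A549 lung epithelial cells stably carrying a luciferase reporter with 5 copies of the AP-1 response element; AP-1 induced with PMA (15 ng/ml). Compound inhibition of induction read as decreased luciferase. […] Means of two or more experiments in triplicate.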

The species entered for assay [8] is Homo sapiens. The assay can be described thus: Selectivity ratio of Ki for progesterone receptor (unknown origin) to Ki for glucocorticoid receptor (unknown origin).
For assay [9], the target named is T3, Progesterone receptor (Homo sapiens, UniProt P06401).
T3 sequence (P06401 whole entry): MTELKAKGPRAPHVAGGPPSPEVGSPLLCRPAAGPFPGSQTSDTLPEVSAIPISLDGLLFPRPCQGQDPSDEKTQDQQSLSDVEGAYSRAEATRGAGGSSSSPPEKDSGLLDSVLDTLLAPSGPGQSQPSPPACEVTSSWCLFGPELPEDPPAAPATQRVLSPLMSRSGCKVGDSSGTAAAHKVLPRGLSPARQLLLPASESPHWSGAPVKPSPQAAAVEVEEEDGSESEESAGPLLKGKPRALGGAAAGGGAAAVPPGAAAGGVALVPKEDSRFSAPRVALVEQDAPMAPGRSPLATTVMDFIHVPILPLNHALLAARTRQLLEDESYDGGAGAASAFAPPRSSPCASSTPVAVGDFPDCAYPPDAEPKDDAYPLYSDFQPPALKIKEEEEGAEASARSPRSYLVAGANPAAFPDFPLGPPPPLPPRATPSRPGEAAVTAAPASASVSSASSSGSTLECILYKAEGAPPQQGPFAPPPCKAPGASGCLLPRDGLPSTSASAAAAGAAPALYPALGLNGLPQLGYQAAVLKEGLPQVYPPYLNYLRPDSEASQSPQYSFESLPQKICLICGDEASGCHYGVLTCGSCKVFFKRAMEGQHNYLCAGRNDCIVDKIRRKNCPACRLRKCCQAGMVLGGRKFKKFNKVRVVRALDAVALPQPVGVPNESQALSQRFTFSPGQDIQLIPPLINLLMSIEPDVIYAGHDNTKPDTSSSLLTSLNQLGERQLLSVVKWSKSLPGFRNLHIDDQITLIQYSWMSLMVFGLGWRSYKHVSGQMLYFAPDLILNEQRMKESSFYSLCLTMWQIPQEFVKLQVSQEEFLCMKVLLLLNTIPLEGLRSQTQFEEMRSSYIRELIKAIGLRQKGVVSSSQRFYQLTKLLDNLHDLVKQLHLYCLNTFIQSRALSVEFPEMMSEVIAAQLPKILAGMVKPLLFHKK
The assay can be described thus: Binding affinity to progesterone receptor (unknown origin) by fluorescence polarization assay. The procedure, abridged:
(§1)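 Fluorescence polarization competition between test compound and a fluorescently labeled ligand for full-length receptor or its ligand binding domain. IC50 from a four-parameter logistic fit of the polarization signal, converted to Ki with Cheng–Prusoff […]. Means of duplicate experiments.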

Assay [10] deals with T4, Androgen receptor (Homo sapiens, UniProt P10275).
T4 sequence (P10275 whole entry): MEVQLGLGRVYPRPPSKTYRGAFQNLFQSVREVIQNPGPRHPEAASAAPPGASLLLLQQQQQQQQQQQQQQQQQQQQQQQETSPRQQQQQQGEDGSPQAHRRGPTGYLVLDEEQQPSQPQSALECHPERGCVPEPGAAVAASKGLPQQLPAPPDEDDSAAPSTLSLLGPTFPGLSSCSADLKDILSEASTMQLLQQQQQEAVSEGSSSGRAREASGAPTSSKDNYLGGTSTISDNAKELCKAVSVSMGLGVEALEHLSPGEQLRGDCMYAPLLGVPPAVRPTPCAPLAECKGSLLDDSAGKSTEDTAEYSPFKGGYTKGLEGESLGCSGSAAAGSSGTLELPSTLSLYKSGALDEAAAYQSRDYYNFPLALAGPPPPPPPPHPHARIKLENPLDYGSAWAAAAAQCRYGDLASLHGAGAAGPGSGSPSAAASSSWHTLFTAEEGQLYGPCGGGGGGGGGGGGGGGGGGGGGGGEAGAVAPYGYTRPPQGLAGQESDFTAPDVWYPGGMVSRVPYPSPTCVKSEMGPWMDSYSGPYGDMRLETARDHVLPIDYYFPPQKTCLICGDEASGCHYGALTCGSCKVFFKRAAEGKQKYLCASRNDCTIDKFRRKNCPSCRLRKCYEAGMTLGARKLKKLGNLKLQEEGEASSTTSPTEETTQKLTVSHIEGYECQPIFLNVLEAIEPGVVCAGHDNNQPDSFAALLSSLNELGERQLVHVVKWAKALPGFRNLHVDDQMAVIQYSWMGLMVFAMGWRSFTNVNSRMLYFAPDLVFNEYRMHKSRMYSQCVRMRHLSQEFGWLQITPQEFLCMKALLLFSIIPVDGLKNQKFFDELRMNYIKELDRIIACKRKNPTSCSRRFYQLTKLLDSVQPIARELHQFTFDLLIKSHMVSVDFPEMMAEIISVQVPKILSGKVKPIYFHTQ
The assay can be described thus: Binding affinity to androgen receptor (unknown origin) by fluorescence polarization assay. The procedure, abridged: as §1

For assay [11], the species on record is Homo sapiens. The assay can be described thus: Selectivity ratio of Ki for androgen receptor (unknown origin) to Ki for glucocorticoid receptor (unknown origin).

In the case of `CC(C)(C(=O)Nc1nccs1)[C@H](c1ccccc1)c1ccc2c(cnn2-c2ccc(F)cc2)c1`, the Efficacy in assay [1] was 81%; in assay [4] it was 59%; in assay [7], 56%. For the same compound, affinity in [2] was put at a Ki of 7.9 nM. The EC50 was found to be 58 nM in assay [3], 435 nM in assay [5] and 400 nM in [6].
Regarding `CC(C)(C(=O)Nc1nncs1)[C@@H](c1ccccc1)c1ccc2[nH]ncc2c1`, the values for the Efficacy in [1], in assay [4] and in [7] were 77%, 41% and 79%, respectively. In assay [2], the Ki amounted to 2.7 nM. Moreover, the EC50 is 15 nM in assay [3], 208 nM in [5] and 24 nM in assay [6].
On to `CC(C)(C(=O)Nc1nncs1)[C@H](c1ccccc1)c1ccc2[nH]ncc2c1`, for which the Efficacy in assay [1] was under 30%; in assay [4], under 30%; in assay [7] it was 35%. Besides, the affinity in assay [2] corresponds to a Ki of 13 nM. For the same compound, the EC50 in [3] is over 5000 nM; in [5] it was over 10000 nM; in [6] it was 617 nM.
Turning to `CC(C)(C(=O)Nc1nccs1)[C@@H](c1ccccc1)c1ccc2c(cnn2-c2ccc(F)cc2)c1`, the Efficacy is 97% in [1], 94% in assay [4] and 92% in assay [7]. The affinity in [2] corresponds to a Ki of 6 nM. Further, the figures for the half-maximal effective concentration (EC50) in [3], in assay [5] and in [6] were 0.5 nM, 7.6 nM and 1.4 nM, respectively.
Take `CCCC(c1ccc2c(cnn2-c2ccc(F)cc2)c1)C(C)(C)C(=O)Nc1nncs1` (racemic): the Ratio Ki in assay [8] is 10; in assay [11] it was over 1000. Besides, the values for the Ki in assay [9] and in assay [10] were 109 nM and 2510 nM, respectively. The EC50 in [6] worked out at 18 nM. In addition, in assay [7], the Efficacy amounted to 60%.
`CC(C)(C(=O)Nc1nncs1)C(c1ccccc1)c1ccc2c(cnn2-c2ccncc2)c1` (racemic): the values for the Efficacy in [1], in [4] and in assay [7] were 56%, under 30% and 56%, respectively. In assay [2], this compound registered a Ki of 1.9 nM. In addition, the EC50 in assay [3] was 78 nM; in [5], over 10000 nM; in [6] it was 106 nM.
Regarding `CC(C)CCn1ncc2cc(C(c3ccccc3)C(C)(C)C(=O)Nc3nncs3)ccc21` (racemic), the Efficacy amounted to 87% in [1], 66% in [4] and 96% in [7]. Further, the affinity in [2] corresponds to a Ki of 5.7 nM. In addition, the EC50 in assay [3] came to 49 nM; in assay [5], 132 nM; in [6] it was 45 nM.
On to `CC(C(=O)Nc1nncs1)[C@@H](c1ccccc1)c1ccc2c(cnn2-c2ccc(F)cc2)c1` (single isomer, unassigned; diastereomer 2), for which the Ki in assay [9] came out at 214 nM; in assay [10], 243 nM.
On the same counts, the results for `CC(C(=O)Nc1nncs1)[C@@H](c1ccccc1)c1ccc2c(cnn2-c2ccc(F)cc2)c1` (single isomer, unassigned; diastereomer 3) are 22 nM and over 4170 nM.
